High-throughput results from PubChem BioAssay.
PolyA inhibitor – inhibitors of polyadenylation in S. cerevisiae; S. cerevisiae SKY197-pL101 polyadenylation reporter, beta-gal luminescence; efflux-impaired pdr1/pdr3 knockout yeast; score 100 = 6 SD above DMSO; activity score, % at 12 µM; actives 0.02% (n = 300,000);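 active = lowest replicate activity score at least 50, where 100 means six control SD above control mean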;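 also: yeast exposed to compound for 9 h at 30 °C; higher score means more reporter readthrough which indicates perturbed polyadenylation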
T cruzi repl – blocks replication of Trypanosoma cruzi; actives 1.4% (n = 300,000); T. cruzi beta-gal in NIH3T3, luminescence, 90 h; AID 1885; inhibition, % (concentration not given with the values);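 active = mean inhibition across valid replicates above about 55%, limit read from the data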;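 also: signal also drops with host cell toxicity which is not excluded here; 0% = plate median of DMSO wells and 100% = zero luminescence signal; higher percent means less beta-gal luminescence so fewer parasites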
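System – NIH/3T3 host cells with β-galactosidase reporter T. cruzi · Doses – single 50 nL compound addition per well in DMSO · Reagent – 5000 T. cruzi trypomastigotes/well · Medium – Low-serum DMEM with 2% FBS · Timing – ≥90 h infection period, 3 h prior cell attachment · Evaluation – parasite load inhibition, % · Technique – GalScreen luminescence, 60 min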
CHT inh – inhibits the human high affinity choline transporter. Q9GZV3. CHT-expressing cells, membrane potential dye, choline response; hits give low values. B-score at 10 µM. actives 0.86% (n = 310,000). AID 488975;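 active = B-score over 3 SD under the library average, and starting fluorescence ratio not unusually high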;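 also: choline stimulus applied at its EC90 after an EC20 pre-addition; B-score computed on integrated fluorescence ratio after choline addition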
Target sequence (Q9GZV3 whole entry, looked up): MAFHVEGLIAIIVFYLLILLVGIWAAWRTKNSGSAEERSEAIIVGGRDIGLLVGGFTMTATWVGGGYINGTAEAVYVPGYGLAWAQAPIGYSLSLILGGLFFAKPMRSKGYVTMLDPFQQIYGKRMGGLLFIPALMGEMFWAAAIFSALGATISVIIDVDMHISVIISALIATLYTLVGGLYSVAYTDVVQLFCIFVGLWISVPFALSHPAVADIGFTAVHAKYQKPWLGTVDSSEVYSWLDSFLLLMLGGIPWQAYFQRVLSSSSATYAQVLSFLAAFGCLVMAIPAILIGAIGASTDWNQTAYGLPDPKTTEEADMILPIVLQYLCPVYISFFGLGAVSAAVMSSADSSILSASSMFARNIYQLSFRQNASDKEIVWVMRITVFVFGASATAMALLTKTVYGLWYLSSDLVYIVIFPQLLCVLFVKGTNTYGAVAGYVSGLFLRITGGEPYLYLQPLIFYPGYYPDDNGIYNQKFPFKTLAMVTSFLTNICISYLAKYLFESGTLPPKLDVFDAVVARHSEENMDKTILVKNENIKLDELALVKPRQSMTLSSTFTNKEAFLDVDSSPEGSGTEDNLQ
CHT allo act – human CHT allosteric activation. Q9GZV3. actives 0.49% (n = 310,000). B-score at 10 µM. CHT-expressing cells, membrane potential dye, choline EC20; hits give high values; LV-AA mutant CHT in HEK293 cells;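 active = initial fluorescence not abnormally high and integrated response B-score, plate-corrected, over 3 SD above library mean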
* marks the source's active call; other numbers are inactive results. Only some compounds are listed: those with a hit (about 2.6% of all), similar ones and a draw of the others.

`CCCCn1nc(C(=O)Nc2nc3c(s2)CCCC3)c2ccccc2c1=O` gave PolyA inhibitor -6, T cruzi repl 56*, CHT inh inactive and CHT allo act inactive.
`CCc1ccc(-n2c(O)cnc2Nc2nc(C)cc(C)n2)cc1` gave PolyA inhibitor -12, T cruzi repl -1, CHT inh inactive and CHT allo act inactive.
For Cc1cc(-c2ccc(/C=N/n3cnnc3)o2)c(C)c([N+](=O)[O-])c1 the results were PolyA inhibitor -2, T cruzi repl 9, CHT inh inactive and CHT allo act 11*.
Screening O=C(OCC(=O)N1CCC(c2ccccc2)=N1)c1ccc([N+](=O)[O-])s1 returned PolyA inhibitor 14, T cruzi repl 55*, CHT inh inactive and CHT allo act inactive.
`CC1CC(C)(C)Nc2ccc(OC(=O)c3ccco3)cc21` (stereo not given) gave PolyA inhibitor -10, T cruzi repl 11, CHT inh inactive and CHT allo act inactive.
For CC(C)(C)C1CCc2[nH]c3ccccc3c(=O)c2C1 (stereo not given) the results were PolyA inhibitor -8, T cruzi repl 59*, CHT inh inactive and CHT allo act inactive.
`COc1ccc(NC(=O)C2C3C=CC4(O3)C2C(=O)N(CCN2CCCCC2C)C4C(=O)NC2CCCCC2)cc1` (stereo not given) gave PolyA inhibitor inconclusive, T cruzi repl 13, CHT inh inactive and CHT allo act inactive.
For Cc1nn(-c2ccc(Cl)cc2)c2[nH]c(CCl)cc(=O)c12 the results were PolyA inhibitor 8, T cruzi repl -11, CHT inh -9.4* and CHT allo act inactive.
Screening Cc1cc(C)c2cc(CN(Cc3cccnc3)C(=O)c3ccc(F)cc3)c(Cl)nc2c1 returned PolyA inhibitor -15, T cruzi repl 59*, CHT inh inactive and CHT allo act inactive.
`COc1ccc(C(CNC(=O)c2oc3ccc(OC)cc3c2C)N2CCCC2)cc1` (stereo not given) gave PolyA inhibitor -16, T cruzi repl 17, CHT inh inactive and CHT allo act inactive.
CCc1ccc(O)c(CNCCNCc2cc(CC)ccc2O)c1 was read as PolyA inhibitor 6, T cruzi repl 47, CHT inh -6.8* and CHT allo act inactive.
`Cn1c(-c2c(N)n(CCCc3ccccc3)c3nc4ccccc4nc23)nc2ccccc21` gave PolyA inhibitor 7 and T cruzi repl 71*.
For O=C(CNc1cccc2ccccc12)N/N=C/c1ccc([N+](=O)[O-])o1 the results were PolyA inhibitor -28, T cruzi repl 83*, CHT inh inactive and CHT allo act inactive.
For Cn1c(/C=C/c2ccc([N+](=O)[O-])o2)nc2ccccc2c1=O the results were PolyA inhibitor -97, T cruzi repl 67*, CHT inh inactive and CHT allo act inactive.
Screening COc1cccc(N2C(=NC(=O)C3CCCO3)SC3CS(=O)(=O)CC32)c1 (stereo not given) returned PolyA inhibitor -10, T cruzi repl 4, CHT inh inactive and CHT allo act inactive.
CN(C(=O)c1ccc(Br)o1)C1(C)CCS(=O)(=O)C1 (stereo not given) was read as PolyA inhibitor 16, T cruzi repl -2, CHT inh inactive and CHT allo act inactive.
`Cc1ccc(S(=O)(=O)NNC(=O)CCC(=O)Nc2ccccc2Cl)cc1` gave CHT inh inactive and CHT allo act inactive.
CCOC(=O)c1cc2c(=O)n3ccccc3nc2n(C(C)C)c1=NC(=O)c1c(-c2ccccc2Cl)noc1C was read as PolyA inhibitor -28, T cruzi repl 63*, CHT inh inactive and CHT allo act inactive.
Screening CC(C)N1C(=O)/C(=C/c2nc3ccccc3c(=O)n2-c2ccccc2)c2ccccc21 returned PolyA inhibitor -5, T cruzi repl 77*, CHT inh inactive and CHT allo act inactive.
Screening COc1ccccc1CN1CCN(Cc2nc(-c3cccs3)no2)CC1 returned PolyA inhibitor inconclusive, T cruzi repl 61*, CHT inh inactive and CHT allo act inactive.
For CC(Oc1cccc(Cl)c1)C(=O)Nc1nc(-c2ccccn2)cs1 (stereo not given) the results were PolyA inhibitor 7, T cruzi repl 60*, CHT inh inactive and CHT allo act inactive.
For CCOc1ccc2oc(C(=O)OCC(=O)NC3CC3)c(C)c2c1 the results were PolyA inhibitor -1, T cruzi repl -14, CHT inh inactive and CHT allo act inactive.
Screening CCN(CC)c1ccc(N=Cc2cc(Br)ccc2O)cc1 returned PolyA inhibitor 28, T cruzi repl 61*, CHT inh inactive and CHT allo act inactive.
NC(=S)N/N=C/c1c(O)ccc2ccccc12 was read as PolyA inhibitor 1, T cruzi repl -2, CHT inh inactive and CHT allo act inactive.
For Cc1[nH]c2ccc(-c3nnc(SCC(=O)c4ccc(F)cc4)o3)cc2c1C the results were PolyA inhibitor 4, T cruzi repl 33, CHT inh inactive and CHT allo act inactive.
Screening COc1ccc(S(=O)(=O)N2CCCOC2CNC(=O)C(=O)NCCc2ccco2)cc1 (stereo not given) returned PolyA inhibitor 16, T cruzi repl 2, CHT inh inactive and CHT allo act inactive.
For COC(=O)c1sc2nc(N3CCCCC3)c3c(c2c1N)CCCC3 the results were PolyA inhibitor -15, T cruzi repl 16, CHT inh inactive and CHT allo act inactive.
`CCCCc1c(C)c(C#N)c2nc3ccccc3n2c1NCCN(C)C` gave PolyA inhibitor -10 and T cruzi repl 40.
For O=C(CSc1nc2ccccc2c(=O)n1-c1ccccc1)NCC1CCCO1 (stereo not given) the results were PolyA inhibitor -22, T cruzi repl -5, CHT inh inactive and CHT allo act inactive.
O=C(Nc1ccncc1)Nc1cc(Cl)ccc1Cl was read as PolyA inhibitor -3, T cruzi repl 57*, CHT inh inactive and CHT allo act inactive.
Screening c1ccc(CN2CCCC3(CCCN(Cc4nc(COc5ccccc5)no4)C3)C2)cc1 (stereo not given) returned PolyA inhibitor 4, T cruzi repl 61*, CHT inh inactive and CHT allo act inactive.
For COc1ccc(C(CC(=O)O)NS(=O)(=O)c2ccc3c(c2)N(C(C)=O)CC(C)O3)cc1 (stereo not given) the results were PolyA inhibitor 10, T cruzi repl -6, CHT inh inactive and CHT allo act inactive.
For CCC(C)NCCOCCOc1ccc(Cl)c2ccccc12 (stereo not given) the results were PolyA inhibitor -11, T cruzi repl 55*, CHT inh inactive and CHT allo act inactive.
Cc1c(C)n(CCCN(C)C)c2ncnc(NC3CCCCC3)c12 was read as PolyA inhibitor -12, T cruzi repl 56*, CHT inh inactive and CHT allo act inactive.
For COc1ccccc1C(=O)NC(=O)COC(=O)Cn1[nH]c(=O)c2ccccc2c1=O the results were PolyA inhibitor -1, T cruzi repl 0, CHT inh inactive and CHT allo act inactive.
